The source of these data is publication PMC3290340 (Pigment cell & melanoma research, 2012).

The structures appear in SMILES notation.

The test system of data set [1] is UACC 903 cells. As to the kind of experiment: Cellular S-1-P and ceramide content by LC-MS-MS, UACC 903. The class given is cell-based, human. The conditions noted are these: UACC 903, 2.5 and 5.0 μM, 48 hours. The procedure, abridged: (§1)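 UACC 903 or 1205 Lu cells (2.0×10^6, triplicate dishes) in DMEM/10% FBS; after 24 h, PBS-washed and treated 48 h with 2.5 or 5.0 μM test compound or DMSO. Floating cells pelleted at 500 x g, 5 min, 4 °C, PBS-washed and pooled with scraped adherent cells. Extracts assayed by LC-MS-MS for sphingosine, S-1-P and ceramides.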

Data set [2] is described as follows: Body weight during i.p. treatment. The class given is in vivo, nude mice. The conditions noted are these: 100 mg/kg.
For data set [3], the system named is UACC 903 xenografted melanoma tumors. As to the kind of experiment: Xenografted UACC 903 melanoma tumor growth. The class given is in vivo, nude mice. The conditions noted are these: UACC 903 xenograft, 100 mg/kg i.p. Mon/Wed/Fri, day 22. Summed up: (§2)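 Female nude mice, 4-6 weeks old, injected s.c. above both rib cages with 5×10^6 UACC 903 or 2.5×10^6 1205 Lu cells in 0.2 ml DMEM/10% FBS. On day 6, randomized (n=5, 10 tumors per group). Dosed i.p. at 100 mg/kg in 50 μl DMSO (or DMSO alone) Mon/Wed/Fri for 3 weeks. Tumor dimensions by calipers; body weight monitored.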

The target in another data set is recombinant SPHK1 (Homo sapiens, UniProt Q9NYA1). In words: In vitro SphK activity assay with recombinant SPHK1. The class given is biochemical. The conditions noted are these: recombinant protein, Fig. 2B.
The target in a further data set is T1, recombinant SPHK2 (Homo sapiens, UniProt Q9NRA0).
T1 sequence (Q9NRA0 1-654): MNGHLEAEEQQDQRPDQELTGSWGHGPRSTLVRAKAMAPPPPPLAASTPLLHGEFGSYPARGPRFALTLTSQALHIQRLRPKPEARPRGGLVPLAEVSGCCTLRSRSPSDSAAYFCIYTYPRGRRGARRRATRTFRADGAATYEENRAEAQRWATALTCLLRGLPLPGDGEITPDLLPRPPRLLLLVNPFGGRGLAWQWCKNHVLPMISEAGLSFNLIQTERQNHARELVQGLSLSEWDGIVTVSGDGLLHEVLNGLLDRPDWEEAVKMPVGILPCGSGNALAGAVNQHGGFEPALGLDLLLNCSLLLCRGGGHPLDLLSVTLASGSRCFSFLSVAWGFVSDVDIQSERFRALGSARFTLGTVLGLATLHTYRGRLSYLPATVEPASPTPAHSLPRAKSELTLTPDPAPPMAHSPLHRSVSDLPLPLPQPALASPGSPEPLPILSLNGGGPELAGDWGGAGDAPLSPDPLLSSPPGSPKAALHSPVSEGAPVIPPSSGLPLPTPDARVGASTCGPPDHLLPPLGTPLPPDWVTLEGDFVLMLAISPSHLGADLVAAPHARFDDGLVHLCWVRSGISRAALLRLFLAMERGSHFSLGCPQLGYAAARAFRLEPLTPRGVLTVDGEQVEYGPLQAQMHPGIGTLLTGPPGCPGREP
As to the kind of experiment: In vitro SphK activity assay with recombinant SPHK2. The conditions noted are these: Fig. 2B. The class given is biochemical.

The next data set relates to 1205 Lu melanoma cells. In words: MTS cell viability, 1205 Lu. The class given is cell-based, human. The conditions noted are these: value of the text (Fig. 3A, 72 hours). Summed up:
(§3)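 5×10^3 cells/well in DMEM/10% FBS, pre-grown 36 h (melanoma lines) or 72 h (FF2441 fibroblasts, FOM melanocytes). Then exposed to test compound (0.5–100 μM) or DMSO for 24, 48 or 72 h. Viability by MTS relative to vehicle-treated cells; IC50 fitted per line. Melanoma values also averaged across the six melanoma lines.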

Data set [4] has as its system 1205 Lu cells. In words: Cellular S-1-P and ceramide content by LC-MS-MS, 1205 Lu. The class given is cell-based, human. The conditions noted are these: 48 hours. Summed up:
as §1

Data set [5] relates to UACC 903 cells. As to the kind of experiment: Caspase-3/7 activity. The class given is cell-based, human. The conditions noted are these: UACC 903, 72 hours, tested 1, 2.5, 5.0 μM. Summed up: (§4)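 UACC 903, A375M or 1205 Lu cells (5×10^3/well, 96-well) exposed 72 h to test compound or DMSO. Caspase-3/7 substrate Z-DEVD-R110 (Apo-ONE kit) added 4 h before the end of treatment. Read-out is fold increase in caspase-3/7 activity over DMSO-treated cells. At least 3 independent experiments, SEM.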

Another data set has as its system A375M cells. As to the kind of experiment: Caspase-3/7 activity. The class given is cell-based, human. The conditions noted are these: 72 hours, tested 1, 2.5, 5.0 μM. The procedure, abridged:
as §4

The subject of a further data set is UACC 903 melanoma cells. As to the kind of experiment: MTS cell viability, UACC 903. The class given is cell-based, human. The procedure, abridged: as §3
The subject of data set [6] is UACC 903 cells. In words: Cell cycle analysis. The conditions noted are these: 72 h. The class given is cell-based, human. The procedure, abridged:
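1.5×10^6 UACC 903 cells grown in 100-mm dishes, then treated 72 h with 1, 2.5 or 5.0 μM test compound or DMSO. Floating plus adherent cells collected by trypsinization and stained 30 min at 4 °C (propidium iodide 100 μg/ml, RNase A 20 μg/ml, Triton X-100 3 μg/mL in 0.1% sodium citrate). Phase distribution by FACScan.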

The subject of data set [7] is 1205 Lu cells. In words: Caspase-3/7 activity. The class given is cell-based, human. The conditions noted are these: 72 hours, tested 1, 2.5, 5.0 μM. The procedure, abridged: as §4
Data set [8] relates to CYCLIN D1 in UACC 903 cells. In words: Western blot of CYCLIN D1. The conditions noted are these: 72 h; for Decrease in CYCLIN D1 expression: compared to DMSO. The class given is cell-based, human. Summed up: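 UACC 903 cells treated 72 h with test compound or DMSO and lysed in HEPES pH 7.5 buffer with protease/phosphatase inhibitors. Lysates cleared at 10,000 x g, 10 min, 4 °C; 30 μg protein per lane. Blotted to PVDF and detected by ECL. Band intensity densitometry given as percent change versus DMSO-treated cells.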

The test system of data set [9] is 1205 Lu xenografted melanoma tumors. As to the kind of experiment: Xenografted 1205 Lu melanoma tumor growth. The class given is in vivo, nude mice. The conditions noted are these: 1205 Lu xenograft, 100 mg/kg i.p. Mon/Wed/Fri, day 21. The procedure, abridged:
as §2

The next data set concerns A375M melanoma cells. In words: MTS cell viability, A375M. The conditions noted are these: value of the text (Fig. 3A, 72 hours). The class given is cell-based, human. Summed up:
as §3

For a further data set, the system named is melanoma cells. In words: MTS cell viability, average/range over the melanoma cell lines. The class given is cell-based, human. Summed up:
as §3

[10] abbreviates: UACC 903, 2.5 μM, compared to DMSO.

recombinant SPHK1, sequence (Q9NYA1 whole entry): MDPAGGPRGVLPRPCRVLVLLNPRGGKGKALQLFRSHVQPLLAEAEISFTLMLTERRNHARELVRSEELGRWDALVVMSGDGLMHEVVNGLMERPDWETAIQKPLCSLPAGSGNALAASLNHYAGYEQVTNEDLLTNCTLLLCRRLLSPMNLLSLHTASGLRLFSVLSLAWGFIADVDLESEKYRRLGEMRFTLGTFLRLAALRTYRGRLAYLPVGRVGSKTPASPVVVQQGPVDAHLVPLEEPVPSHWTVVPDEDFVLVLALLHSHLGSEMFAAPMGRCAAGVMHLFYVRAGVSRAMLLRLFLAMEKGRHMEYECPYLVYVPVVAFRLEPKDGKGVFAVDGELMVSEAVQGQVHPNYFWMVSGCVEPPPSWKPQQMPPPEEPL

As for `Oc1ccc(Nc2nc(-c3ccc(Cl)cc3)cs2)cc1` [SKI-II, 2-(p-hydroxyanilino)-4-(p-chlorophenyl) thiazole], in the data set with UACC 903 cells [1], the “Effect on cellular S-1-P” value is recorded as “did not effect” and the “Effect on cellular ceramide levels” value is given as “did not effect”. For the same molecule, the Body weight change result in [2] was “No weight changes”. In addition, the “Difference in tumor volume between vehicle control and treatment group” value in [3] is given as “no effect on tumor growth”. The “Inhibition of SPHK1 activity” value on recombinant SPHK1 is “effective at inhibiting”. The “Inhibition of SPHK2 activity” value on recombinant SPHK2 (recombinant protein) was “effective at inhibiting”. Also, the “Selectivity SPHK1 versus SPHK2” value at recombinant SPHK2 (recombinant proteins) was “slightly enhanced selectivity to SPHK2”.
For `O=C(N/N=C/c1c(O)ccc2ccccc12)c1cc(-c2ccc3ccccc3c2)n[nH]1` [SKI-I], the “Effect on cellular ceramide levels” value in the data set on UACC 903 cells [1] is listed as “induced”; in the data set on 1205 Lu cells [4] it was “increased”. The IC50 – broadly, the concentration that gives 50% inhibition – was found to be 4.89 ± 0.63 µM with 1205 Lu melanoma cells; 5.72 ± 0.35 µM in the data set with UACC 903 melanoma cells (UACC 903, value of the text (Fig. 3A, 72 hours)); 1.3 ± 0.27 µM with A375M melanoma cells; 20.6 µM with melanoma cells (read-out: Average IC50 for melanoma cells, 24 h treatment). Besides, the “Effect on cellular S-1-P” value with 1205 Lu cells [4] is given as “no significant change”. For the same molecule, the “Concentration of maximal caspase-3/7 activity” value is 5 µM in the data set on UACC 903 cells [5], 2.5 µM with A375M cells and 5 µM with 1205 Lu cells [7]. The “Reduction of cell viability” value in the data set with UACC 903 melanoma cells (UACC 903, 5 μM, 72 hours) is recorded as 50%. Also, the Body weight change result in data set [2] is “No weight changes”. Besides, in the data set with UACC 903 cells [6] (setting [10]), the “Fold decrease of the G0/G1 cell population” value came to 2.4 fold. In the data set with UACC 903 cells [6] (setting [10]), the “Fold increase of the G2/M population” value turned out to be 2.5 fold. The G2/M cell population result in the data set on UACC 903 cells [6] (UACC 903, 5 μM) is given as “below detectable levels”. Also, the “Decrease in CYCLIN D1 expression” value in [8] (UACC 903, 1 μM) is recorded as 86.1%; in [8] (UACC 903, 2.5 μM), 97.1%. Besides, the “CYCLIN D1 levels” value in data set [8] (UACC 903, 5 μM) is on record as “almost undetectable”. For the same molecule, the “Difference in tumor volume between vehicle control and treatment group” value in data set [9] was ~ 26%; in data set [3], ~ 40%. Further, in the data set with melanoma cells (SKI-I compared to SKI-II), the “Fold more effective than SKI-II (average IC50 values)” value is on record as ~ 10 fold.
